From ChEMBL document CHEMBL3804769, “Antibacterial Diamines Targeting Bacterial Membranes” (J Med Chem, 2016)
The source made the active and inactive calls. No cut-off for these calls is given here.

Columns and labels:
[1] = system: Staphylococcus aureus; assay: Antibacterial activity against methicillin-resistant Staphylococcus aureus clinical isolate 10082B SPA type 1 after 24 hrs by microbroth dilution method; assay type: functional
Procedure, shortened: (§1)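 MRSA isolates from ICU surfaces, stored at −80 °C and grown in Mueller-Hinton broth. Overnight cultures diluted and added to serially diluted compound at ~10⁵ CFU/mL, broth microdilution. Plates incubated 24 h at 37 °C, growth read as absorbance at 620 nm. MIC99 taken as the lowest concentration giving complete growth inhibition.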

[2] = system: Staphylococcus aureus; assay: Antibacterial activity against methicillin-resistant Staphylococcus aureus clinical isolate 20225B SPA type 15 after 24 hrs by microbroth dilution method; assay type: functional; procedure, shortened: as §1
[3] = system: Pseudomonas aeruginosa; assay: Antibiofilm activity against Pseudomonas aeruginosa PAO1 ATCC 47085 at 64 ug/ml after 24 hrs by crystal violet staining-based spectrophotometry; assay type: functional, organism-based
Procedure, shortened: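 PAO1 grown 2 h in LB at 37 °C with shaking, then diluted 1:1000 in 10% LB-PBS to 3 × 10⁵ CFU/mL and mixed with serially diluted compound. Biofilms grown on peg lids 24 h at 37 °C, static. Pegs washed, stained with 0.1% crystal violet for 15 min, dye eluted in 95% ethanol and read at 600 nm. Control was 10% LB-PBS.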

[4] = system: Pseudomonas aeruginosa; assay: Bactericidal activity against Pseudomonas aeruginosa PAO1 ATCC 47085 in stationary-phase assessed as reduction in bacterial burden at 4 times MIC99 after 4 hrs by time-kill assay; assay type: functional, organism-based
Procedure, shortened: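 Overnight cultures washed and resuspended in PBS, then diluted 100-fold into LB (exponential-phase model) or into 1% PBS (stationary-phase model). Test agent added at 4× MIC99. Incubated at 37 °C with shaking at 200 rpm. CFU counted on LB agar at 0, 2, 4 and 6 h.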

[5] = Hemolytic activity in human RBC after 1 hr; assay type: ADME, cell-based, Erythrocyte; details: red blood cells
Procedure, shortened: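 Human red blood cells, stored at 4 °C, added to serially diluted compound and incubated 1 h at 37 °C without shaking. Plates centrifuged and supernatant absorbance read at 540 nm. Triton X-100 as positive control. HC50 is the concentration lysing 50% of cells.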

[6] = Cytotoxicity against human A549 cells after 48 hrs by MTS conversion assay; assay type: cell-based
Procedure, shortened: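 HEK293T/17 and A549 cells maintained in DMEM with 10% FBS at 37 °C, 5% CO2. Seeded at 10⁴ cells per well; after 24 h, washed with PBS and exposed to serially diluted compound for 48 h. Viability read by MTS conversion. CC50 obtained by nonlinear regression.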

[7] = Selectivity index, ratio of CC50 for HEK293T/17 cells to MIC99 for Staphylococcus aureus RN4220 ATCC 35556; assay type: toxicity, cell-based; details: human, read-out: Selectivity Index
Procedure, shortened: (§2)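 CC50: HEK293T/17 or A549 cells seeded at 10⁴ per well in DMEM with 10% FBS at 37 °C, 5% CO2. After 24 h, wells PBS-washed and serially diluted compound applied for 48 h, with viability read by MTS and CC50 taken by nonlinear regression. MIC99 by CLSI broth microdilution, overnight at 37 °C without shaking, from three independent tests. SI = CC50/MIC99.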

[8] = Selectivity index, ratio of CC50 for HEK293T/17 cells to MIC99 for Pseudomonas aeruginosa PAO1 ATCC 47085; assay type: toxicity, cell-based; details: human, read-out: Selectivity Index; procedure, shortened: as §2
[9] = Selectivity index, ratio of CC50 for HEK293T/17 cells to MIC99 for Escherichia coli ANS1; procedure, shortened: as §2
[10] = Selectivity index, ratio of CC50 for human A549 cells to MIC99 for Pseudomonas aeruginosa PAO1 ATCC 47085; assay type: toxicity, cell-based; details: read-out: Selectivity Index; procedure, shortened: as §2
[11] = Selectivity index, ratio of CC50 for human A549 cells to MIC99 for Escherichia coli ANS1; procedure, shortened: as §2
[12] = Selectivity index, ratio of CC50 for human A549 cells to MIC99 for methicillin-resistant Staphylococcus aureus clinical isolate
[13] = system: Caenorhabditis elegans; assay: Toxicity in adult L4/juvenile L1 stages of Caenorhabditis elegans N2 assessed as effect on viable eggs production at 64 ug/ml incubated for 96 hrs measured every 12 hrs; assay type: organism-based; details: in vivo
Procedure, shortened: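 C. elegans N2 maintained on NGM agar at 22 °C. Compound mixed into molten NGM agar at 64 μg/mL. L4 adults, L1 juveniles and synchronized eggs transferred onto test plates and kept 96 h at 22 °C. Checked every 12 h for death, development and egg production. Gentamicin and […] as controls.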

[14] = Toxicity in adult L4/juvenile L1 stages of Caenorhabditis elegans N2 assessed as survival at 64 ug/ml incubated for 96 hrs measured every 12 hrs; assay type: organism-based; details: in vivo
Procedure, shortened: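 C. elegans N2 kept on NGM agar at 22 °C. Compound mixed into molten NGM agar at 64 μg/mL. L4 adults, L1 juveniles and synchronized eggs transferred onto test plates and held at 22 °C for 96 h. Death, development and egg production checked every 12 h.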

[15] = system: Caenorhabditis elegans; assay: Toxicity in adult L4/juvenile L1 stages of Caenorhabditis elegans N2 assessed as effect on locomotion at 64 ug/ml incubated for 96 hrs measured every 12 hrs; assay type: organism-based; details: in vivo
[16] = system: Staphylococcus aureus; assay: Antibacterial activity against Staphylococcus aureus RN4220 ATCC 35556 in early exponential-phase assessed as numerous spherical double layered mesosome like structures at 2 times MIC99 after 30 to 60 mins by transmission electron microscopy; assay type: functional, organism-based
Procedure, shortened: (§3)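 Cells grown in LB to early exponential phase (OD600 ~0.4). Exposed to 2× MIC99 for 15–60 min, washed twice in phosphate buffer, fixed in 2.5% glutaraldehyde, then imaged by transmission electron microscopy.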

[17] = system: Pseudomonas aeruginosa; assay: Antibacterial activity against Pseudomonas aeruginosa PAO1 ATCC 47085 in early exponential-phase assessed as membrane damage at 2 times MIC99 after 15 mins by transmission electron microscopy; assay type: functional, organism-based; procedure, shortened: as §3
[18] = system: Staphylococcus aureus; assay: Antibacterial activity against Staphylococcus aureus RN4220 ATCC 35556 at 0.5 times MIC99 after 24 hrs by checkerboard assay in presence of ampicillin; assay type: functional
Procedure, shortened: (§4)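 Checkerboard assay: compound serially diluted along one axis of a 96-well plate and antibiotic along the other, in LB. Each well inoculated with 2 × 10⁴ CFU and incubated 24 h at 37 °C. ΣFIC = FIC A + FIC B, where each FIC is the combination MIC99 divided by the MIC99 of that drug alone.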

[19] = system: Staphylococcus aureus; assay: Antibacterial activity against Staphylococcus aureus RN4220 ATCC 35556 at 0.5 times MIC99 after 24 hrs by checkerboard assay in presence of kanamycin; assay type: functional; procedure, shortened: as §4
[20] = system: Pseudomonas aeruginosa; assay: Antibacterial activity against Pseudomonas aeruginosa PAO1 ATCC 47085 at 0.5 times MIC99 after 24 hrs by checkerboard assay in presence of ampicillin; assay type: functional; procedure, shortened: as §4
[21] = system: Pseudomonas aeruginosa; assay: Antibacterial activity against Pseudomonas aeruginosa PAO1 ATCC 47085 at 0.5 times MIC99 after 24 hrs by checkerboard assay in presence of norfloxacin; assay type: functional; procedure, shortened: as §4
[22] = system: Staphylococcus aureus; assay: Bactericidal activity against Staphylococcus aureus RN4220 ATCC 35556 assessed as reduction in bacterial burden at 0.5 times MIC99 after 3 to 24 hrs by time kill assay in presence of 0.5 times MIC99 of kanamycin relative to control; assay type: functional
Procedure, shortened: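 Combination time-kill in LB at 1 × 10⁶ CFU/mL starting inoculum. Arms were compound or kanamycin alone at 1× and 0.5× MIC99, and the two combined at 0.5× MIC99 each. Incubated at 37 °C with shaking at 300 rpm. Viable counts taken by dilution and plating on LB agar at 0, 3, 6 and 24 h.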

Compound: Cl.Cl.S=C(NCCCNCCCCCNCCCNC(=S)NCC(c1ccccc1)c1ccccc1)NCC(c1ccccc1)c1ccccc1
- MIC99 [1]: 1 µg/mL
- MIC99 [2]: 1 µg/mL
- Activity [3]: Active
- Activity [4]: Active
- HC50 at 1 h [5]: 64 µg/mL
- CC50 at 48 h [6]: 64 µg/mL
- selectivity ratio [7]: 16
- selectivity ratio [8]: 4
- Selectivity Index [9]: 16
- selectivity ratio [10]: 8
- Selectivity Index [11]: 32
- Selectivity Index [12]: 64
- Activity [13]: Non-toxic
- survival at 96 h, 64 ug/ml [14]: 100%
- Activity [15]: Non-toxic
- Activity [16]: Active
- Activity [17]: Active
- fractional inhibitory concentration index (FICI) [18]: 0.75
- fractional inhibitory concentration index (FICI) [19]: 0.25
- fractional inhibitory concentration index (FICI) [20]: 2
- fractional inhibitory concentration index (FICI) [21]: 0.75
- Activity [22]: >2 deltalog10CFU/ml
